Reference: ChEMBL document CHEMBL1154934, “Identification of piperazine-bisamide GHSR antagonists for the treatment of obesity” (Bioorg Med Chem Lett, 2010)
pIC50, pKi: −log10 of the molar value.

Assays:
[1] = molecular target: 5-hydroxytryptamine receptor 2A (Homo sapiens, UniProt P28223); assay: Inhibition of 5HT2A (receptor)
[2] = molecular target: T1, 5-hydroxytryptamine receptor 2C (Homo sapiens, UniProt P28335); assay: Inhibition of 5HT2C (receptor)
T1 sequence (P28335 whole entry): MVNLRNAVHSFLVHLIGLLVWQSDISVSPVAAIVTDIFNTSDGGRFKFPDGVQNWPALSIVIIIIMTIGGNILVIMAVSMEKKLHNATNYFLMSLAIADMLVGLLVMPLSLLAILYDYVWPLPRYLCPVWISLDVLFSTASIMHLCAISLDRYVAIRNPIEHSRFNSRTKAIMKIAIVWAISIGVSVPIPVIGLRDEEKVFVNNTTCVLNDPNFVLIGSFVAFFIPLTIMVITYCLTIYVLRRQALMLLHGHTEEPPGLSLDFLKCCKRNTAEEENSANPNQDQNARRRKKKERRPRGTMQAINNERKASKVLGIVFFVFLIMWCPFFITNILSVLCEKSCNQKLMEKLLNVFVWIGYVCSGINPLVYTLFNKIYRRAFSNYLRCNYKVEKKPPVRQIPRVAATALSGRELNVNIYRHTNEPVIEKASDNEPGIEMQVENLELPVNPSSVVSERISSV

[3] = molecular target: Sodium-dependent serotonin transporter (Homo sapiens, UniProt P31645); assay: Inhibition of SERT
Sodium-dependent serotonin transporter, sequence (P31645 whole entry): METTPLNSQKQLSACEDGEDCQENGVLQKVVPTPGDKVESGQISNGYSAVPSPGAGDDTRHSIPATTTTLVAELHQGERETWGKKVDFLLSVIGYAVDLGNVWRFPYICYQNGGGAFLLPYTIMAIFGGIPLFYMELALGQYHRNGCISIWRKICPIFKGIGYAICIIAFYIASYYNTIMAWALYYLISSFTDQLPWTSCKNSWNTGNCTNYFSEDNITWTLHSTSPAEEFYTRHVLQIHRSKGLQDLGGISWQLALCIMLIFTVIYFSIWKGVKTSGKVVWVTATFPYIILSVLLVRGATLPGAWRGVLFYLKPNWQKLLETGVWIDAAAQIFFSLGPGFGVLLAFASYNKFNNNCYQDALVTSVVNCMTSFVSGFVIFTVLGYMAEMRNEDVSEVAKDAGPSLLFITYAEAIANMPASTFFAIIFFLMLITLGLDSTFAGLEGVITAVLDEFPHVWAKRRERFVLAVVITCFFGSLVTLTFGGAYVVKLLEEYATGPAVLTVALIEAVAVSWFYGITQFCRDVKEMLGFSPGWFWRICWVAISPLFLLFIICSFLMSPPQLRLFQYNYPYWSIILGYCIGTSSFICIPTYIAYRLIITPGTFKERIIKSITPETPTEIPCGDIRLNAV

[4] = molecular target: T2, Alpha-2A adrenergic receptor (Homo sapiens, UniProt P08913); assay: Inhibition of alpha2A adrenergic receptor
T2 sequence (P08913 whole entry): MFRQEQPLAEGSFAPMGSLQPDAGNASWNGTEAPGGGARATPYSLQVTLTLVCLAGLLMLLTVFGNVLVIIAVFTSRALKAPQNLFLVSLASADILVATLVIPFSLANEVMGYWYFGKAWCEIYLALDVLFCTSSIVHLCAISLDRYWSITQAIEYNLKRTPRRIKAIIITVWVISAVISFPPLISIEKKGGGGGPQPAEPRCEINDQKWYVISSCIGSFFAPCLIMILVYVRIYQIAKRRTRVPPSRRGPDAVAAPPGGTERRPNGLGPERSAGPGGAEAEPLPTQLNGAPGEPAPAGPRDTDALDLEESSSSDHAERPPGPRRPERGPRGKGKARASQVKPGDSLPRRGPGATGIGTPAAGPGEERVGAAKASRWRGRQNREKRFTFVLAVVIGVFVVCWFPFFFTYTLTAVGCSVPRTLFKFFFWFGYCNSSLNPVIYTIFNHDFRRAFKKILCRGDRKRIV

[5] = molecular target: D(2) dopamine receptor (Homo sapiens, UniProt P14416); assay: Inhibition of dopamine D2 receptor
D(2) dopamine receptor, sequence (P14416 whole entry): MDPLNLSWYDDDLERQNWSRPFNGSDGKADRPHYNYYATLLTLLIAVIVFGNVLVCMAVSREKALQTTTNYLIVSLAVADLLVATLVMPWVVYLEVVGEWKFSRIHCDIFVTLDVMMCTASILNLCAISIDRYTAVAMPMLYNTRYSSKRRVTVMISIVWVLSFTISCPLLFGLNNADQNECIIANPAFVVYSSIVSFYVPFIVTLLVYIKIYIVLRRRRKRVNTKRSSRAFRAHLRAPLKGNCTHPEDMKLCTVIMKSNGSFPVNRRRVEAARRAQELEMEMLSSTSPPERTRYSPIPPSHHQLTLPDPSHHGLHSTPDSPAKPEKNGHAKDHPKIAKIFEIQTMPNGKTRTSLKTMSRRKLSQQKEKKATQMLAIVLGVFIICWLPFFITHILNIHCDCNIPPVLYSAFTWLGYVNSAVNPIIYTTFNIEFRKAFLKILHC

[6] = molecular target: D(3) dopamine receptor (Homo sapiens, UniProt P35462); assay: Inhibition of dopamine D3 receptor
D(3) dopamine receptor, sequence (P35462 whole entry): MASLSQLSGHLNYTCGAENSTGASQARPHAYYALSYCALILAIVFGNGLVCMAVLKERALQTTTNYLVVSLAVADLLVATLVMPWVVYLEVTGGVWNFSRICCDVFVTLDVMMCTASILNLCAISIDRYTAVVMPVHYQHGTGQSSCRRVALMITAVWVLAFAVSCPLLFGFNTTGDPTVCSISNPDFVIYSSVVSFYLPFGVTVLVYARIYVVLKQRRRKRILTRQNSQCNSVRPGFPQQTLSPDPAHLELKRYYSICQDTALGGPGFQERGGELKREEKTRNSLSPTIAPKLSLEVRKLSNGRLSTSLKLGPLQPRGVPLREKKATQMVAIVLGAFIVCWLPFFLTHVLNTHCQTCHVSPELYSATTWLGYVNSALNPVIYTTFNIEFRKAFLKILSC

[7] = molecular target: Sodium-dependent dopamine transporter (Homo sapiens, UniProt Q01959); assay: Inhibition of DAT
[8] = molecular target: Mu-type opioid receptor (Homo sapiens, UniProt P35372); assay: Inhibition of mu opioid receptor
Mu-type opioid receptor, sequence (P35372 whole entry): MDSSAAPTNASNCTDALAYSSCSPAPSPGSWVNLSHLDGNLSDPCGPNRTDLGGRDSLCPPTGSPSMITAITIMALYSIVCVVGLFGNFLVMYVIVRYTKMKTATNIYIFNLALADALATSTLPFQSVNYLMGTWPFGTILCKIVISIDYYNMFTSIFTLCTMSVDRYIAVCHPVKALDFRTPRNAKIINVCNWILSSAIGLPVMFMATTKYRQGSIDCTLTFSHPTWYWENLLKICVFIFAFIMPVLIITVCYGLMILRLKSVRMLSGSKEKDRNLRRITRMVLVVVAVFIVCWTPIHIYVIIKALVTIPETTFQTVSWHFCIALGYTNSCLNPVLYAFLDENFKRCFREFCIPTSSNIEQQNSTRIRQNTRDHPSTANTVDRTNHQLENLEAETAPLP

[9] = molecular target: Kappa-type opioid receptor (Homo sapiens, UniProt P41145); assay: Inhibition of kappa opioid receptor
Kappa-type opioid receptor, sequence (P41145 whole entry): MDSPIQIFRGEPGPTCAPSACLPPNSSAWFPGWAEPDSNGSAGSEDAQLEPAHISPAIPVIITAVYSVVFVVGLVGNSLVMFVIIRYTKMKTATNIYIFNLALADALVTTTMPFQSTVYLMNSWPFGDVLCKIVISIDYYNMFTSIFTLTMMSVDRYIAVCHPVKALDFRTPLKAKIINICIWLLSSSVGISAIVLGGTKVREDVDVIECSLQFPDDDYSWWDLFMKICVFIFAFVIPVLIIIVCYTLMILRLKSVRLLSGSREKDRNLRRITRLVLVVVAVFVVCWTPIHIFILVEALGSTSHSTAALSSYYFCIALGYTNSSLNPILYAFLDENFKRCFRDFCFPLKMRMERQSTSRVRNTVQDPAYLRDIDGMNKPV

[10] = molecular target: Muscarinic acetylcholine receptor M3 (Homo sapiens, UniProt P20309); assay: Inhibition of muscarinic M3 receptor
Muscarinic acetylcholine receptor M3, sequence (P20309 whole entry): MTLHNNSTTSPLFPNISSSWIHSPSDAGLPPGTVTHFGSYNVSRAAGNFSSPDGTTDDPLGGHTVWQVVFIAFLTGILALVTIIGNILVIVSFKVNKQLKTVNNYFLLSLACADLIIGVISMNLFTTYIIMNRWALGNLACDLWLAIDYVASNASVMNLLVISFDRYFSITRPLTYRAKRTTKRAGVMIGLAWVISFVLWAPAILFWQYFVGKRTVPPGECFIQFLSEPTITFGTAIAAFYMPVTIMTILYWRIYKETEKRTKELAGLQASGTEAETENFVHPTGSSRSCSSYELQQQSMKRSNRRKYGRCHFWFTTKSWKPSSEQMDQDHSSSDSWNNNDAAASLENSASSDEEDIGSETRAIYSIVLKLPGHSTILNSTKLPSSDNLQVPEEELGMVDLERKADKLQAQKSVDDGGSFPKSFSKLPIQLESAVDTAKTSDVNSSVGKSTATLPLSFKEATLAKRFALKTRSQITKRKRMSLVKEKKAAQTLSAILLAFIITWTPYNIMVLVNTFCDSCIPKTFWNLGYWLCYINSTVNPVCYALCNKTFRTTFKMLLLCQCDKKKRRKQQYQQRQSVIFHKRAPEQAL

[11] = molecular target: Sodium-dependent noradrenaline transporter (Homo sapiens, UniProt P23975); assay: Inhibition of NET
Sodium-dependent noradrenaline transporter, sequence (P23975 whole entry): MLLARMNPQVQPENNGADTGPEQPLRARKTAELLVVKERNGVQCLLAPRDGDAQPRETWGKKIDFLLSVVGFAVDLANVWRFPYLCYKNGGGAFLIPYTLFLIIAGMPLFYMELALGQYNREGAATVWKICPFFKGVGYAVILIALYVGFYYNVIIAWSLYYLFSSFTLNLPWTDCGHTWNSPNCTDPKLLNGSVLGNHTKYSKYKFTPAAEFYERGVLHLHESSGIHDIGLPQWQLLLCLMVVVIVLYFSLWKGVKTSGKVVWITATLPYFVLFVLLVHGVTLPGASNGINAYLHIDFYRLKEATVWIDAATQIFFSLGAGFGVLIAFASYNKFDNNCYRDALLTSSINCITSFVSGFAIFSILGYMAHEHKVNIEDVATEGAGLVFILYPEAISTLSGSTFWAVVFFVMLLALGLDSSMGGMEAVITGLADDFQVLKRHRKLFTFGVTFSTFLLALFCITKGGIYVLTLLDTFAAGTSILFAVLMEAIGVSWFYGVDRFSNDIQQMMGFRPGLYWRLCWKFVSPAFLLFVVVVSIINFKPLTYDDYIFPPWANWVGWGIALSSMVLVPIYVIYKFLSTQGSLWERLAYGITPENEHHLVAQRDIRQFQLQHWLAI

[12] = molecular target: Histamine H2 receptor (Homo sapiens, UniProt P25021); assay: Inhibition of histamine H2 receptor
Histamine H2 receptor, sequence (P25021 whole entry): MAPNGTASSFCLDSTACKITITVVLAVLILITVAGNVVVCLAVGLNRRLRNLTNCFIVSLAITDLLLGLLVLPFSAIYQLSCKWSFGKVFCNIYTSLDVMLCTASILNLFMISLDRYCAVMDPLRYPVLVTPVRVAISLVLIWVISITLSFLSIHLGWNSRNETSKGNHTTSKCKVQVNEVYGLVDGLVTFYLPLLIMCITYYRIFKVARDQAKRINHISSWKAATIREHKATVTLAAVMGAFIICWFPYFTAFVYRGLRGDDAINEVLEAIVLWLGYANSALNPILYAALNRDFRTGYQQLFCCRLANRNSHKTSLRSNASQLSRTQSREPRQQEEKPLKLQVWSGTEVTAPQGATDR

[13] = molecular target: T3, Growth hormone secretagogue receptor type 1 (Homo sapiens, UniProt Q92847); assay: Antagonist activity at human GHSR expressed in CHOK1 cells assessed as inhibition of ghrelin-induced intracellular calcium flux by aequorin flash luminescence assay; type: functional, cell-based, CHO-K1
T3 sequence (Q92847 whole entry): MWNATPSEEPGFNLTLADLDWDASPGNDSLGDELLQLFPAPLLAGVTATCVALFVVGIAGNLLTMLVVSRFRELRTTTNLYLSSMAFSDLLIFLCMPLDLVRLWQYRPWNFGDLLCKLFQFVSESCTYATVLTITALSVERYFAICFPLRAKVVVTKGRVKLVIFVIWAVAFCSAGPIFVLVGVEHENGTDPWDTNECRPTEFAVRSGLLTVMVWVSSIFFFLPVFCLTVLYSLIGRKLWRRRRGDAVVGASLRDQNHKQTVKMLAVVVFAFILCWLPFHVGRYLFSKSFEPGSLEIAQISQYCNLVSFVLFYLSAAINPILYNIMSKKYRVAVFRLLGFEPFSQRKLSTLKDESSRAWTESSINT
How it was run: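 Aequorin flash luminescence in CHO-K1 cells stably co-expressing human ghrelin receptor and aequorin. […] IC50 values are means of three determinations.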

[14] = molecular target: T3, Growth hormone secretagogue receptor type 1; assay: Agonist activity at human GHSR expressed in CHO cells assessed as increase in ghrelin-induced [3H]IP accumulation at 10 uM after 1 hr by scintillation counting relative to ghrelin; type: functional, cell-based
How it was run: (§1)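 CHO cells stably expressing human or rat GHSR labelled 12 h with 3H-inositol (1 µCi/mL in DMEM), then exposed to ghrelin or compound at 37 °C for 1.0 h. Lysis with 20 mM formic acid, 4 °C, 4 h. Extract taken onto SPA beads, 12 h in the dark, then radioactivity counted. IP accumulation expressed as % of maximal ghrelin response at 10, 1.0 and 0.1 µM.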

[15] = molecular target: Growth hormone secretagogue receptor type 1 (Rattus norvegicus) (UniProt O08725); assay: Agonist activity at rat GHSR expressed in CHO cells assessed as increase in ghrelin-induced [3H]IP accumulation at 10 uM after 1 hr by scintillation counting relative to ghrelin; type: functional, cell-based; how it was run: as §1
Growth hormone secretagogue receptor type 1 (Rattus norvegicus), sequence (O08725 whole entry): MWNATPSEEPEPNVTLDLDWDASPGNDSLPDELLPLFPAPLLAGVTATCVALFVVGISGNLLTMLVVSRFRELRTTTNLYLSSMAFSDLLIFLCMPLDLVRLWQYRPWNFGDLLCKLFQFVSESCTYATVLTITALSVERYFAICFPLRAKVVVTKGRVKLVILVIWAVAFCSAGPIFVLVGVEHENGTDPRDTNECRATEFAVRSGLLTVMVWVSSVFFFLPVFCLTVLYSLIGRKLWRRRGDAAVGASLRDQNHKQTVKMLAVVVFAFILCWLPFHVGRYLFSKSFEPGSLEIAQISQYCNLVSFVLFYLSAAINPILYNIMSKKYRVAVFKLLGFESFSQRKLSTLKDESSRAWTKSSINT

[16] = Induction of growth hormone release from Sprague-Dawley rat pituitary cells at 1 uM after 20 mins by RIA assay relative to ghrelin; type: functional, Pituitary gland cell
How it was run: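 Pituitary cells from 6–8-week-old male SD rats plated on poly-D-lysine and cultured 3 days at 37 °C. Washed with DMEM assay buffer (20 mM Hepes, 0.3% BSA) and held 5 min at 37 °C. Treated with rat ghrelin or compound for 20 min, then GH release measured as % of maximal ghrelin response. Means of three determinations.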

| Structure (SMILES) | pKi [1] | pKi [2] | pKi [3] | pKi [4] | pKi [5] | pKi [6] | pKi [7] | pKi [8] | pKi [9] | pKi [10] | pKi [11] | pKi [12] | pIC50 [13] | Activity [14] | Activity [15] | Activity [16] |
| --- | --- | --- | --- | --- | --- | --- | --- | --- | --- | --- | --- | --- | --- | --- | --- | --- |
| C[C@H]1CN(C(=O)c2ccc(-c3ccccc3C(F)(F)F)cc2)CCN1C(=O)c1ccc2cc[nH]c2c1 | < 5.00 | < 5.00 | < 5.00 | < 5.00 | < 5.00 | < 5.00 | < 5.00 | < 5.00 | < 5.00 | < 5.00 | < 5.00 | < 5.00 | 8.39 | 24% | 28% | 21% |
| O=C(c1ccc(-c2ccccc2)cc1)N1CCCN(C(=O)c2ccc3cc[nH]c3c2)CC1 |  |  |  |  |  |  |  |  |  |  |  |  | 5.19 |  |  |  |
| C[C@H]1CN(C(=O)c2ccc(-c3cn[nH]c3)cc2)CCN1C(=O)c1ccc2cc[nH]c2c1 |  |  |  |  |  |  |  |  |  |  |  |  | 6.91 |  | 17% |  |
| C[C@H]1CN(C(=O)c2ccc(-c3ccccc3)nc2)CCN1C(=O)c1ccc2cc[nH]c2c1 |  |  |  |  |  |  |  |  |  |  |  |  | 7.70 |  | 19% |  |
| C[C@H]1CN(C(=O)c2ccc(-c3ccncc3)cc2)CCN1C(=O)c1ccc2cc[nH]c2c1 |  |  |  |  |  |  |  |  |  |  |  |  | 7.90 |  | -2% |  |
| C[C@H]1CN(C(=O)c2ccc(-c3ccccc3)cc2F)CCN1C(=O)c1ccc2cc[nH]c2c1 |  |  |  |  |  |  |  |  |  |  |  |  | 7.75 |  | 43% |  |
| COc1cccc(-c2ccc(C(=O)N3CCN(C(=O)c4ccc5cc[nH]c5c4)CC3)cc2)c1 |  |  |  |  |  |  |  |  |  |  |  |  | 7.60 |  |  |  |
| COc1cccc(-c2ccc(C(=O)N3CCN(C(=O)c4ccc5cc[nH]c5c4)C[C@H]3C)cc2)c1 |  |  |  |  |  |  |  |  |  |  |  |  | 7.17 |  |  |  |
| C[C@H]1CN(C(=O)c2csc(-c3ccccc3F)n2)CCN1C(=O)c1ccc2cc[nH]c2c1 |  |  |  |  |  |  |  |  |  |  |  |  | 7.47 |  | 14% |  |
| Cc1ccccc1-c1ccc(C(=O)N2CCN(C(=O)c3ccc4cc[nH]c4c3)[C@@H](C)C2)cc1F |  |  |  |  |  |  |  |  |  |  |  |  | 8.05 |  | 16% |  |
| C[C@H]1CN(C(=O)c2ccc(-c3cccc(OC(F)(F)F)c3)cc2)CCN1C(=O)c1ccc2cc[nH]c2c1 | < 5.00 | < 5.00 | < 5.00 | < 5.00 | < 5.00 | < 5.00 | < 5.00 | < 5.00 | < 5.00 | < 5.00 | < 5.00 | < 5.00 | 7.33 |  |  |  |
| C[C@H]1CN(C(=O)c2ccc(-c3ccccc3)cc2)CCN1C(=O)c1ccc2cc[nH]c2c1 | < 5.00 | < 5.00 | < 5.00 | < 5.00 | < 5.00 | < 5.00 | < 5.00 | < 5.00 | < 5.00 | < 5.00 | < 5.00 | < 5.00 | 8.22 | 29% | 26% |  |
| COc1cccc(-c2ccc(C(=O)N3CCN(C(=O)c4ccc5cc[nH]c5c4)C[C@@H]3C)cc2)c1 |  |  |  |  |  |  |  |  |  |  |  |  | 6.55 |  |  |  |
| C[C@H]1CN(C(=O)c2ccc(-c3ccc(OC(F)(F)F)cc3)cc2)CCN1C(=O)c1ccc2cc[nH]c2c1 | < 5.00 | < 5.00 | < 5.00 | < 5.00 | < 5.00 | < 5.00 | < 5.00 | < 5.00 | < 5.00 | < 5.00 | < 5.00 | < 5.00 | 6.87 |  |  |  |
| C[C@H]1CN(C(=O)c2ccc(-c3cncs3)cc2)CCN1C(=O)c1ccc2cc[nH]c2c1 |  |  |  |  |  |  |  |  |  |  |  |  | 7.19 |  | 5% |  |
| C[C@H]1CN(C(=O)c2ccc(-c3ccccn3)cc2)CCN1C(=O)c1ccc2cc[nH]c2c1 |  |  |  |  |  |  |  |  |  |  |  |  | 7.37 |  | 12% |  |
| Cc1cc(-c2ccccc2)ccc1C(=O)N1CCN(C(=O)c2ccc3cc[nH]c3c2)[C@@H](C)C1 |  |  |  |  |  |  |  |  |  |  |  |  | 7.84 |  | 36% |  |
| C[C@H]1CN(C(=O)c2ccc(-c3ccc(F)cc3)cc2)CCN1C(=O)c1ccc2cc[nH]c2c1 | < 5.00 | < 5.00 | < 5.00 | < 5.00 | < 5.00 | < 5.00 | < 5.00 | < 5.00 | < 5.00 | < 5.00 | < 5.00 | < 5.00 | 7.19 |  |  |  |

Further molecules by rising pIC50 [13], results first:

| pKi [1] | pKi [2] | pKi [3] | pKi [4] | pKi [5] | pKi [6] | pKi [7] | pKi [8] | pKi [9] | pKi [10] | pKi [11] | pKi [12] | pIC50 [13] | Activity [14] | Activity [15] | Structure (SMILES) | Activity [16] |
| --- | --- | --- | --- | --- | --- | --- | --- | --- | --- | --- | --- | --- | --- | --- | --- | --- |
| < 5.00 | < 5.00 | < 5.00 | < 5.00 | < 5.00 | < 5.00 | < 5.00 | < 5.00 | < 5.00 | < 5.00 | < 5.00 | < 5.00 | 6.19 |  |  | COc1cccc(-c2ccc(C(=O)N3CCN(C(=O)c4ccc5cc[nH]c5c4)[C@H](C)C3)cc2)c1 |  |
|  |  |  |  |  |  |  |  |  |  |  |  | 6.47 |  |  | C[C@H]1CN(C(=O)c2ccc(N3CCOCC3)cc2)CCN1C(=O)c1ccc2cc[nH]c2c1 |  |
|  |  |  |  |  |  |  |  |  |  |  |  | 6.61 |  | 5% | Cc1noc(C)c1-c1ccc(C(=O)N2CCN(C(=O)c3ccc4cc[nH]c4c3)[C@@H](C)C2)cc1 |  |
| < 5.00 | < 5.00 | < 5.00 | < 5.00 | < 5.00 | < 5.00 | < 5.00 | < 5.00 | < 5.00 | < 5.00 | < 5.00 | < 5.00 | 6.83 |  |  | C[C@H]1CN(C(=O)c2ccc(-c3cccc(F)c3)cc2)CCN1C(=O)c1ccc2cc[nH]c2c1 |  |
|  |  |  |  |  |  |  |  |  |  |  |  | 6.84 |  | 21% | C[C@H]1CN(C(=O)c2ccc(-c3cccnc3)cc2)CCN1C(=O)c1ccc2cc[nH]c2c1 |  |
| < 5.00 | < 5.00 | < 5.00 | < 5.00 | < 5.00 | < 5.00 | < 5.00 | < 5.00 | < 5.00 | < 5.00 | < 5.00 | < 5.00 | 7.11 |  |  | C[C@H]1CN(C(=O)c2ccc(-c3cccc(C(F)(F)F)c3)cc2)CCN1C(=O)c1ccc2cc[nH]c2c1 |  |
|  |  |  |  |  |  |  |  |  |  |  |  | 7.43 |  | 18% | C[C@H]1CN(C(=O)c2ccc(-c3ccccc3Cl)cn2)CCN1C(=O)c1ccc2cc[nH]c2c1 |  |
| < 5.00 | < 5.00 | < 5.00 | < 5.00 | < 5.00 | < 5.00 | < 5.00 | < 5.00 | < 5.00 | < 5.00 | < 5.00 | < 5.00 | 7.59 |  |  | COc1ccccc1-c1ccc(C(=O)N2CCN(C(=O)c3ccc4cc[nH]c4c3)[C@@H](C)C2)cc1 |  |
|  |  |  |  |  |  |  |  |  |  |  |  | 7.89 |  | 14% | C[C@H]1CN(C(=O)c2ccc(-c3ccccc3Cl)nc2)CCN1C(=O)c1ccc2cc[nH]c2c1 |  |
| < 5.00 | < 5.00 | < 5.00 | < 5.00 | < 5.00 | < 5.00 | < 5.00 | < 5.00 | < 5.00 | < 5.00 | < 5.00 | < 5.00 | 8.15 | 33% | 34% | COc1ccc(-c2ccc(C(=O)N3CCN(C(=O)c4ccc5cc[nH]c5c4)[C@@H](C)C3)cc2)cc1 |  |
